The values below come from ChEMBL document CHEMBL1131259, “Synthesis and evaluation of diphenyl phosphonate esters as inhibitors of the trypsin-like granzymes A and K and mast cell tryptase” (J Med Chem, 1998).

As usually defined, the inhibition is the percentage by which the read-out fell short of the control. Low readings indicate a weak effect, high ones a strong effect.

Activity calls are given as the source filed them. The rule behind the calls is not given here.

Assay [1] concerns the target T1, Granzyme A (Homo sapiens) (UniProt P12544).
T1 sequence (whole entry): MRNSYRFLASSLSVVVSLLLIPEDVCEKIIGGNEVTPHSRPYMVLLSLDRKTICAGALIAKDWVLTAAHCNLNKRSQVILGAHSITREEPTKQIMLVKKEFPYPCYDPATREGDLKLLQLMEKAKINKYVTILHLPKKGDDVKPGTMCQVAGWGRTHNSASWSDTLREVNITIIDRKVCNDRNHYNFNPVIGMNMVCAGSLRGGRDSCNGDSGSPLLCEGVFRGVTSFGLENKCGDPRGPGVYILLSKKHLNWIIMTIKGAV
Briefly: Inhibition of human granzyme A. Put shortly:
(§1)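 Recombinant human and rat granzyme A, incubated with inhibitor (1.0–450 μM) at 25 °C in 0.1 M Hepes, 0.01 M CaCl2, pH 7.5 (7.6% DMSO). Timed aliquots were read for residual activity on Cbz-Arg-SBzl with DTNB at 405 nm. k_obs came from ln vt/vo vs time over 5–10 points and 2–3 half-lives, two k_obs per inhibitor. DMSO controls were run.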

In assay [2] the target is T2, Granzyme K (Rattus norvegicus) (UniProt P49864).
T2 sequence (whole entry): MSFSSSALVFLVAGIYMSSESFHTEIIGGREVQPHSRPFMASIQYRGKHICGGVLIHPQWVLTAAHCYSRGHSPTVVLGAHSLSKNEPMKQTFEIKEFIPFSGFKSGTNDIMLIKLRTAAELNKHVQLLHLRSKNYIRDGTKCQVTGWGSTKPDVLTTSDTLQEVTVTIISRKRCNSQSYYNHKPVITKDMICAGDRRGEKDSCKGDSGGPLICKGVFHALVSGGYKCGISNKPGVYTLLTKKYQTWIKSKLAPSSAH
Briefly: Compound was evaluated to inhibit rat granzyme K; No inhibition. Put shortly:
(§2)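 Native rat granzyme K, purified by size-exclusion in 1 M NaCl then MonoS cation exchange. Incubated with inhibitor (1.0–450 μM) at 25 °C in 0.1 M Hepes, 0.01 M CaCl2, pH 7.5 (7.1% DMSO). Timed aliquots were read for residual activity on Cbz-Arg-SBzl with DTNB at 405 nm. k_obs came from ln vt/vo vs time, one or two per inhibitor. For no-inhibition lines, none was seen after 25 min.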

Assay [3] addresses T3, Serine protease 1 (Bos taurus) (UniProt P00760).
T3 sequence (whole entry): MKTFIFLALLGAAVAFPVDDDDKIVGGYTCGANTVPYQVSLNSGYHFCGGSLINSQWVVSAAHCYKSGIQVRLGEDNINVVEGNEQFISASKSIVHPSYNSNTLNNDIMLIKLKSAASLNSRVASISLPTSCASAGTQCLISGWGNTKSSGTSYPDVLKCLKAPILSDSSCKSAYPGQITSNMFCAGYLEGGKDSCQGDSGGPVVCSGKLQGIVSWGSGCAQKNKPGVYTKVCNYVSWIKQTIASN
Kind of assay: Compound was evaluated to inhibit bovine trypsin; No inhibition. Summed up: (§3)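 Irreversible inhibition assayed by incubation at 25 °C in 0.1 M Hepes, 0.01 M CaCl2, pH 7.5 (2% DMSO), inhibitor 1.0–450 μM. Timed aliquots were read for residual activity on Cbz-Arg-SBzl with DTNB at 410 nm. Pseudo-first-order k_obs came from ln vt/vo vs time, using 5–10 points over 2–3 half-lives, three k_obs per inhibitor. DMSO-only controls were run. For no-inhibition lines, none was seen after 25 min.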

The target in assay [4] is T4, Tryptase (Homo sapiens) (UniProt Q9BZJ3+Q15661+Q9NRR2). Kind of assay: Compound was evaluated to inhibit mast cell tryptase; No inhibition. Type of assay: protein assay. Summed up: (§4)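 Human lung mast cell tryptase, high-molecular-weight form, heparin-free, active sites titrated with MUGB. Incubated with inhibitor at 25 °C in 0.1 M Hepes, 10% glycerol, 10 mM heparin, pH 7.5 (7.1% DMSO). […] DMSO controls were run.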

The target in assay [5] is T2, Granzyme K (Rattus norvegicus). Kind of assay: Inhibition of rat granzyme K. Summed up: as §2
Assay [6] addresses T3, Serine protease 1 (Bos taurus). Kind of assay: Inhibition of bovine trypsin. Put shortly:
as §3

Assay [7] addresses T4, Tryptase (Homo sapiens). Kind of assay: Compound was evaluated to inhibit mast cell tryptase. Type of assay: protein assay. Conditions: concentration not given here. Summed up:
as §4

Assay [8] deals with T5, Granzyme A (Rattus norvegicus) (UniProt Q8CJF4).
T5 sequence (whole entry): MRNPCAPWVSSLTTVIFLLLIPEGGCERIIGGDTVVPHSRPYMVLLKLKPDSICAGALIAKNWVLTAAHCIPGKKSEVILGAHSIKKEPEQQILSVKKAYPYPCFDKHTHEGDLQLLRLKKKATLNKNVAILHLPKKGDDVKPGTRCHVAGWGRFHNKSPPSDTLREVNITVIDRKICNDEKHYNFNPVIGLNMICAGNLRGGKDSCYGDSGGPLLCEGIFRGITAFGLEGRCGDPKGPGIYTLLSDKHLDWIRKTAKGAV
Briefly: Inhibition of rat granzyme A. Summed up:
as §1

Assay [9] has as its target T4, Tryptase (Homo sapiens). Kind of assay: Inhibition of mast cell tryptase. Type of assay: protein assay. Put shortly: as §4
Assay [10] deals with T2, Granzyme K (Rattus norvegicus). Briefly: Compound was evaluated to inhibit rat granzyme K;No inhibition. Put shortly: as §2

In assay [1], `NCCCC(NC(=O)OCc1ccccc1)P(=O)(Oc1ccccc1)Oc1ccccc1` (centres undefined) came in with a kobs/[I] (second-order inactivation rate constant) of 0.6 M⁻¹ s⁻¹. For the same compound, the “K obs / 1” value in assay [2], in assay [3] and in [4] was “inactive” throughout.
Consider `N=C(N)c1ccc(C(NC(=O)[C@H](Cc2ccccc2)NC(=O)OCc2ccccc2)P(=O)(Oc2ccccc2)Oc2ccccc2)cc1` (some centres undefined), for which the kobs/[I] (second-order inactivation rate constant) in [1] is 14 M⁻¹ s⁻¹; in assay [5] it was 13 M⁻¹ s⁻¹. The K obs / 1 was 17 M⁻¹ s⁻¹ in [6] and 8 M⁻¹ s⁻¹ in [8]. The inhibition in assay [7] was 5%.
In turn, `C[C@H](NC(=O)[C@@H](CCCCN)NC(=O)OCc1ccccc1)C(=O)NC(c1ccc(C(N)N)cc1)P(=O)(Oc1ccccc1)Oc1ccccc1` (some centres undefined) had a kobs/[I] (second-order inactivation rate constant) in [1] of 90 M⁻¹ s⁻¹. In addition, the “K obs / 1” value in assay [2] was “inactive”. Besides, the K obs / 1 in [6] was found to be 3140 M⁻¹ s⁻¹. Moreover, in [9], the kobs/[I] (second-order inhibition rate constant) was found to be 2 M⁻¹ s⁻¹.
On to `NC(N)c1ccc(C(NS(=O)(=O)c2cccc3ccccc23)P(=O)(Oc2ccccc2)Oc2ccccc2)cc1` (centres undefined), for which the kobs/[I] (second-order inactivation rate constant) in assay [1] worked out at 330 M⁻¹ s⁻¹. Moreover, in assay [2], the “K obs / 1” value is “inactive”. Also, the figures for the K obs / 1 in assay [6] and in assay [8] were 170 M⁻¹ s⁻¹ and 30 M⁻¹ s⁻¹, respectively. Besides, the kobs/[I] (second-order inhibition rate constant) in assay [9] was determined as 10 M⁻¹ s⁻¹.
In [1], `N=C(N)c1ccc(C(NC(=O)[C@@H]2CCCN2C(=O)c2cccc(Oc3ccccc3)c2)P(=O)(Oc2ccccc2)Oc2ccccc2)cc1` (some centres undefined) gave a kobs/[I] (second-order inactivation rate constant) of 330 M⁻¹ s⁻¹. Besides, the “K obs / 1” value in [2] was “inactive”. The compound further returned a K obs / 1 in assay [6] of 4080 M⁻¹ s⁻¹. In [7], the inhibition was found to be 7%.
In the case of `N=C(N)c1ccc(C(NC(=O)/C=C/c2ccco2)P(=O)(Oc2ccccc2)Oc2ccccc2)cc1` (centres undefined), the kobs/[I] (second-order inactivation rate constant) in assay [1] came out at 1740 M⁻¹ s⁻¹; in assay [5], 32 M⁻¹ s⁻¹. For the same compound, the K obs / 1 in assay [6] came out at 360 M⁻¹ s⁻¹; in [8], 1740 M⁻¹ s⁻¹. In addition, in assay [4], the “K obs / 1” value was “inactive”.
Take `NC(N)c1ccc(C(NC(=O)OCc2cccc3ccccc23)P(=O)(Oc2ccccc2)Oc2ccccc2)cc1` (centres undefined): the kobs/[I] (second-order inactivation rate constant) in assay [1] worked out at 160 M⁻¹ s⁻¹; in assay [5], 12 M⁻¹ s⁻¹. In addition, the K obs / 1 in assay [6] amounted to 30 M⁻¹ s⁻¹; in assay [8], 90 M⁻¹ s⁻¹. Moreover, the “K obs / 1” value in assay [4] was “inactive”.
Take `C[C@H](NC(=O)[C@@H](CCCCNC(=O)OC(C)(C)C)NC(=O)OCc1ccccc1)C(=O)NC(c1ccc(C(N)N)cc1)P(=O)(Oc1ccccc1)Oc1ccccc1` (some centres undefined): in assay [1], the kobs/[I] (second-order inactivation rate constant) was found to be 110 M⁻¹ s⁻¹. Besides, the “K obs / 1” value in assay [2] was “inactive”. This compound showed a K obs / 1 in assay [6] of 3100 M⁻¹ s⁻¹. The kobs/[I] (second-order inhibition rate constant) in [9] was 8.5 M⁻¹ s⁻¹.
Compound `CC(C)C[C@H](NC(=O)OCc1ccccc1)C(=O)NC(c1ccc(C(=N)N)cc1)P(=O)(Oc1ccccc1)Oc1ccccc1` (some centres undefined) showed a kobs/[I] (second-order inactivation rate constant) in [1] of 6.3 M⁻¹ s⁻¹. The “K obs / 1” value in assay [10] was “inactive”. In assay [6], the K obs / 1 turned out to be 50 M⁻¹ s⁻¹. The kobs/[I] (second-order inhibition rate constant) in assay [9] came out at 0.3 M⁻¹ s⁻¹.
Take `N=C(N)c1ccc(C(NC(=O)/C=C/c2cccnc2)P(=O)(Oc2ccccc2)Oc2ccccc2)cc1` (centres undefined): the values for the kobs/[I] (second-order inactivation rate constant) in [1] and in assay [5] were 5 M⁻¹ s⁻¹ and 3 M⁻¹ s⁻¹, respectively. Further, the “K obs / 1” value in assay [3] and in assay [4] was “inactive” in each case. In assay [8], this compound registered a K obs / 1 of 1 M⁻¹ s⁻¹.
As to `NC(N)c1ccc(C(NC(=O)c2cccc(Oc3ccccc3)c2)P(=O)(Oc2ccccc2)Oc2ccccc2)cc1` (centres undefined), the kobs/[I] (second-order inactivation rate constant) in assay [1] was found to be 340 M⁻¹ s⁻¹; in assay [5] it was 1 M⁻¹ s⁻¹. Also, the K obs / 1 in assay [6] worked out at 50 M⁻¹ s⁻¹; in [8], 470 M⁻¹ s⁻¹. For the same compound, the “K obs / 1” value in assay [4] was “inactive”.
As to `C[C@H](NC(=O)OCc1ccccc1)C(=O)NC(c1ccc(C(N)N)cc1)P(=O)(Oc1ccccc1)Oc1ccccc1` (some centres undefined), the kobs/[I] (second-order inactivation rate constant) in assay [1] amounted to 1670 M⁻¹ s⁻¹. Further, the “K obs / 1” value in assay [2] was “inactive”. The K obs / 1 in assay [6] was determined as 1850 M⁻¹ s⁻¹; in [8] it was 1270 M⁻¹ s⁻¹. Also, the kobs/[I] (second-order inhibition rate constant) in [9] was found to be 0.8 M⁻¹ s⁻¹.
In assay [1], `C[C@H](NC(=O)[C@@H](CC(=O)OC(C)(C)C)NC(=O)OCc1ccccc1)C(=O)NC(c1ccc(C(=N)N)cc1)P(=O)(Oc1ccccc1)Oc1ccccc1` (some centres undefined) had a kobs/[I] (second-order inactivation rate constant) of 280 M⁻¹ s⁻¹. In addition, the “K obs / 1” value in assay [2] is “inactive”. Also, the K obs / 1 in [6] stood at 2000 M⁻¹ s⁻¹. The compound also showed a kobs/[I] (second-order inhibition rate constant) in [9] of 3 M⁻¹ s⁻¹.
